{"source": "ChEMBL document CHEMBL1955833", "about": "“Wnt inhibition correlates with human embryonic stem cell cardiomyogenesis: a structure-activity relationship study based on inhibitors for the Wnt response” (J Med Chem, 2012)", "key": {"[1]": {"assay": "Inhibition of beta-catenin-dependent canonical Wnt3 pathway in human HEK293T cells by luciferase reporter gene assay", "assay_type": "cell-based", "conditions": "HEK-293T"}, "HEK-293T": {"system": "HEK-293T", "assay": "Cytotoxicity against human HEK293T cells at 0.2 to 20 uM after 24 hrs by alamar blue assay", "assay_type": "cell-based"}, "[2]": {"assay": "Cardiogenic activity in human embryonic stem cells at 2 uM by MYH6 reporter gene assay relative to control", "assay_type": "functional, Embryonic stem cell"}, "[3]": {"assay": "Inhibition of beta-catenin-dependent canonical Wnt3A pathway in human HEK293T cells at 1 uM by luciferase reporter gene assay", "assay_type": "cell-based", "conditions": "HEK-293T", "outline": "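HEK293T cells transiently co-transfected with Super(8x)TOPflash (TCF-firefly luciferase), TK-Renilla luciferase for normalization, and a Wnt3A-expressing vector to activate the pathway. Compounds tested at a single concentration of 1 μM, alongside untreated and DMSO vehicle controls. Firefly signal normalized to Renilla.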"}, "[4]": {"assay": "Half life in phosphate buffer pH 7.4 at 10 uM by HPLC analysis", "assay_type": "physicochemical", "outline": "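Degradation followed by HPLC, and half-life determined where degradation occurred.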"}, "H9 [5]": {"system": "H9", "assay": "Cardiogenic activity in human H9 cells after 14 days by MYH6-mCherry reporter gene assay relative to 4-[(1R,2S,6R,7S)-3,5-dioxo-4-azatricyclo[5.2.1.0~2,6~]dec-8-en-4-yl]-N-quinolin-8-ylbenzamide", "assay_type": "functional", "outline": "(§1)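 hESC embryoid bodies grown to day 4, dissociated to single cells and plated in 384-well format with serial compound dilutions. At day 10 switched to serum-free medium with T3. At day 14 moved to PBS and imaged for red fluorescence. Total area and intensity of the MYH6-mCherry reporter were quantified per well and expressed as percent cardiogenesis, with the reference set to 100% at its maximum.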"}, "[6]": {"assay": "Cardiogenic activity in human embryonic stem cells at 2.5 uM by MYH6 reporter gene assay relative to control", "assay_type": "functional, Embryonic stem cell"}, "H9 [7]": {"system": "H9", "assay": "Cardiogenic activity in human H9 cells at 10 uM after 14 days by MYH6-mCherry reporter gene assay relative to 4-[(1R,2S,6R,7S)-3,5-dioxo-4-azatricyclo[5.2.1.0~2,6~]dec-8-en-4-yl]-N-quinolin-8-ylbenzamide", "assay_type": "functional", "outline": "as §1"}}}
{"smiles": "Oc1nc(-c2ccc(C(F)(F)F)cc2)nc2c1CSCC2", "values": [{"measurement": "IC50", "setting": "[1]", "result": 51, "unit": "nM"}, {"measurement": "Activity", "setting": "HEK-293T", "result": "Non-toxic"}, {"measurement": "fold change (FC)", "setting": "[2]", "result": 1000}]}
{"smiles": "O=C(Nc1ccc(N2C(=O)[C@@H]3[C@@H]4CC[C@@H](C4)[C@@H]3C2=O)cc1)c1cccc2cccnc12", "values": [{"measurement": "inhibition", "setting": "[3]", "result": 91, "unit": "%"}, {"measurement": "IC50", "setting": "[1]", "result": 119, "unit": "nM"}, {"measurement": "half-life at 10 µM", "setting": "[4]", "result": 3.8, "unit": "h"}, {"measurement": "Activity", "setting": "H9 [5]", "result": 1, "unit": "%"}]}
{"smiles": "Cc1ccc2nc(NC(=O)CSc3nc4c(c(=O)n3-c3ccc(F)cc3)SCC4)sc2c1", "values": [{"measurement": "IC50", "setting": "[1]", "result": 538, "unit": "nM"}, {"measurement": "Activity", "setting": "HEK-293T", "result": "Non-toxic"}, {"measurement": "fold change (FC)", "setting": "[6]", "result": 1000}]}
{"smiles": "O=C1[C@@H]2[C@@H]3CC[C@@H](C3)[C@@H]2C(=O)N1[C@H]1CC[C@H](C(=O)Nc2cccc3ccncc23)CC1", "values": [{"measurement": "inhibition", "setting": "[3]", "result": 91, "unit": "%"}, {"measurement": "IC50", "setting": "[1]", "result": 93, "unit": "nM"}, {"measurement": "Activity", "setting": "H9 [5]", "result": "Dose-dependent effect"}, {"measurement": "Activity", "setting": "H9 [5]; record 2", "result": 25, "unit": "%"}, {"measurement": "Activity", "setting": "H9 [7]", "result": 24, "unit": "%"}]}
